Compounds with a hit are over-represented: about 1.7% of the library has one in this group of screens.
PP5 inh: inhibitors of human protein phosphatase 5 (PP5) | inhibition, % at 6.7 µM | P53041 | purified PP5c, OMFP substrate fluorescence | actives 0.18% (n = 320,000);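 active = inhibition above the campaign's mean inhibition across all tested compounds plus 3 SD, cut at about 9.5% in these data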;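 note: 0% = DMSO only and 100% = 100 µM cantharidin control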
GASC-1 inh: blocks human GASC-1 demethylase activity; Q9H3R0; inhibition, % at 2.35 µM; GST-JMJD2C(1-420) H3K9me3 demethylation, DELFIA europium; actives 0.069% (n = 330,000);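 active = more than half of a compound's replicate wells show inhibition beyond 50%, single wells judged on their own value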;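 note: signal counts dimethyl H3K9 product captured on neutravidin plate; 0% = median of DMSO wells and 100% = 0.3 times that DMSO median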
T cell modulator: T cell immune modulators affecting CD8 T cell-vesicle binding; 2C CD8+ T cell-vesicle binding, flow cytometry; active compounds read low; response (vesicle binding), % at 7 µM; actives 0.068% (n = 330,000); AID 2052;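 active = response, share of CD8 T cells binding vesicles, and their 90th percentile fluorescence all below set limits, cut at about 80% in these data, passing the limit was not always enough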;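 note: values below 100% mean blocked vesicle binding to the CD8+ T cells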
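material = purified 2C TCR transgenic mouse naive CD8+ T cells | controls = Unloaded micro-vesicles (low), QL9 vesicles with 0.7% DMSO (high) | detection = cytometric PE anti-B7-1 and Alexa647 anti-CD8 signals after 1% paraformaldehyde fixation | incubation = binding step 1.5 h, 37 °C, antibody labelling 20 min, ice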
m5-HT2A agonist: mouse HTR2A agonism via beta-arrestin recruitment. P35363. CHO-K1 mHTR2A beta-arrestin complementation, luminescence; percent of 30 µM serotonin response. activation, % at 7.6 µM. actives 0.66% (n = 360,000). AID 624169;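 active = activation above a run cutoff, the mean activation of all tested compounds plus 3 SD, cut at about 14% in these data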;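 note: 0% = plate median of compound wells and 100% = 30 µM serotonin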
PP1 inh: blocks human PP1-alpha phosphatase, a PP5 counter-screen | P62136 | purified PP1alpha, OMFP fluorescence | inhibition, % at 6.7 µM | actives 0.9% (n = 320,000);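 active = inhibition above the mean inhibition of all tested compounds plus 3 SD, computed separately for each screening campaign, cut at about 15% in these data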
Target sequence (P62136 whole entry, looked up): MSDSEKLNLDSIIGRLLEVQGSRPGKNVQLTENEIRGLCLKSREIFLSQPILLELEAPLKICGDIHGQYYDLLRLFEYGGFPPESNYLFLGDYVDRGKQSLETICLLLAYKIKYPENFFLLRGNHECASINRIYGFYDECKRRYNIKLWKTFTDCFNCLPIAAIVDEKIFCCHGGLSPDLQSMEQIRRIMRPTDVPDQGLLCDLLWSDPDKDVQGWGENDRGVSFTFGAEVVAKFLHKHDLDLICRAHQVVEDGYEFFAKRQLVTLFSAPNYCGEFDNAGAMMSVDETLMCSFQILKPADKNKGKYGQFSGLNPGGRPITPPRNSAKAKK
PP1 inh confirm: confirmation of human PP1 phosphatase inhibitors | AID 2358 | actives 52% (n = 1,900) | inhibition, % at 6.7 µM | purified PP1alpha, OMFP substrate fluorescence | shares compounds with PP1 inh;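 active = mean PP1 inhibition above a set limit taken from the earlier primary screen, cut at about 15% in these data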
PP5 inh counter: PP5 phosphatase inhibition, counter-screen for PP1 inhibitors. purified PP5c, OMFP fluorescence. inhibition, % at 6.7 µM. actives 4% (n = 1,900). shares compounds with PP1 inh;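 active = mean PP5 inhibition over triplicate wells above about 9.5% taken from the earlier PP1 screen, limit read from the data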
The depositor's hits bear a star; i = inactive; nt = not tested or not shown.

SMILES | PP5 inh | GASC-1 inh | T cell modulator | m5-HT2A agonist | PP1 inh | PP1 inh confirm | PP5 inh counter
CCn1c(=O)c(C(=O)NNC(=O)Cc2ccccc2)c(O)c2ccccc21 | -1.2 | -2.4 | 460.5 | -5.2 | -0.7 | nt | nt
COc1cc(/C=N/Nc2nc(Nc3ccc(C)cc3)nc(-n3nc(C)cc3C)n2)cc(OC)c1OC | 4.1 | 3.9 | 376.4 | 8.6 | 22.2* | 21.4* | 0.3
COc1cc([N+](=O)[O-])cc(/C=N/NC(=O)c2cncc(Br)c2)c1O | 0.4 | 13.2 | 117.1 | -9.1 | 10.1 | nt | nt
O=C(NCc1ccccc1)C1CC(=O)N(C2CCCCCC2)C1 (configuration not stated) | -1.1 | -3.9 | 420.8 | -1.2 | -2.9 | nt | nt
CCN(CC)S(=O)(=O)c1cccc(N=NC2=C(O)CCCC2=O)c1 | -1.8 | 1.1 | 210.9 | -3.2 | 56.8* | -0.1 | -3.9
CCCCOc1ccc(C2C(C(=O)c3ccc(C)o3)=C(O)C(=O)N2CC2CCCO2)cc1 (configuration not stated) | 0.2 | -8.9 | 306.2 | -1.0 | 19.9* | 27.0* | -2.3
Cc1ccc(NC(=O)/C=C/c2ccc(S(=O)(=O)N3CCOCC3)cc2)cc1S(=O)(=O)N(C)C | nt | nt | nt | 13.9 | nt | nt | nt
CCOC(=O)c1cc(NC(=O)C2C3C=CC(O3)C2C(=O)O)cc(C(=O)OCC)c1 (configuration not stated) | 22.6* | -5.4 | 181.9 | 4.0 | 16.9* | -0.2 | 0.6
Cn1cc([N+](=O)[O-])c(C(=O)NCc2cc3cc(Cl)ccc3[nH]2)n1 | 1.1 | -8.8 | 388.6 | -3.2 | 4.7 | nt | nt
COc1cc(NC(=O)CCc2nnc3ccc(N4CCCC4)nn23)cc(OC)c1OC | 1.4 | 29.5 | 272.4 | 0.5 | 11.3 | nt | nt
O=C(C1=C(O)C(=O)N(CCc2ccccc2)C1c1cccs1)c1ccco1 (configuration not stated) | 3.6 | 2.7 | 742.6 | 3.1 | 9.6 | nt | nt
Cc1cc(=O)n2[nH]c(=O)c(N=Nc3ccccc3)c2[nH]1 | 2.0 | 4.5 | 248.4 | 1.5 | 1.8 | nt | nt
CN(Cc1ccsc1)C(=O)Cn1cc(Br)ccc1=O | 1.2 | -7.2 | 492.1 | -2.1 | 0.3 | nt | nt
Cc1cc(C)n(CC(=O)n2nc(C)cc2C)n1 | -1.8 | 1.0 | 366.5 | 5.8 | -2.0 | nt | nt
CCOC(=O)c1ccccc1NC(=O)COC(=O)c1c(CC)noc1C | 2.1 | 2.7 | 319.1 | -1.4 | -3.7 | nt | nt
Cc1cc(Cl)c(S(=O)(=O)N2CCN(c3ccc(F)cc3)CC2)cc1OCC(=O)NC1CCCCC1 | 6.5 | 3.8 | i | 0.3 | 18.2* | 2.4 | -1.7
c1ccc(CCNc2nc(-c3cccnc3)cs2)cc1 | 0.9 | 1.6 | 72.6 | 3.3 | 1.0 | nt | nt
Cc1ccc(NC(=O)c2cc(-c3ccco3)nc3ccccc23)cc1S(=O)(=O)N1CCOCC1 | 1.4 | 11.9 | 263.7 | -1.2 | 22.7* | 23.6* | 2.6
CCOc1ccc2nc3cc(NCc4ccc(OC)cc4)ccc3c(N)c2c1 | 15.0* | -9.8 | 197.8 | -11.8 | 65.0* | 15.8* | 38.1*
CN(CC(=O)Nc1ccccc1N1CCCC1)S(=O)(=O)c1ccc(F)cc1 | 0.8 | -8.0 | 342.3 | -0.6 | 74.3* | -19.5 | -2.8
Cc1ccc(-c2nc3ccc(Cl)cn3c2Cc2cccc(F)c2)cc1 | nt | nt | nt | -4.5 | nt | nt | nt
O=C1CC(=O)N(CCNc2ncc(C(F)(F)F)cc2Cl)C(=O)N1 | 2.7 | -7.0 | 227.5 | 9.4 | 28.7* | -2.5 | -1.1
COc1ccc(NC(=O)NNC(=O)COc2ccc3cc(Br)ccc3c2)cc1OC | 0.2 | 0.1 | 435.5 | 6.6 | 25.4* | 24.6* | -5.6
COc1ccc(C(=O)Nc2ccc(Cl)cc2C(=O)N2CCCC(C)C2)cc1 (configuration not stated) | -1.2 | 2.0 | 595.4 | -4.8 | 59.7* | -1.4 | -1.5
c1cc2ccc3ccc(-n4cnnn4)c4ccc(c1)c2c34 | 0.5 | 171.7 | 246.0 | 4.5 | 19.6* | 23.3* | -0.9
CCSc1nnc(NC(=O)C2CCCCC2)s1 | 3.0 | -0.8 | 501.3 | -2.5 | 2.1 | nt | nt
